Experimental data from the EternaBench riboswitch data.

Tested on: MS2 coat protein
Test: apparent Kd, MS2 coat protein; higher = weaker binding; RNA-MaP array; FMN 200 µM where present
Procedure, shortened: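 On Illumina sequencing-chip clusters, designs were transcribed by stalled E. coli RNA polymerase and titrated with SNAP-549-labelled MS2 coat protein (0.7 or 1.5 nM, doubling to 3 µM), without and then with constant ligand, in 100 mM Tris-HCl pH 7.5, 80 mM KCl, 4 mM MgCl2, BSA, DTT, yeast tRNA and Tween-20. Apparent Kd is the median of filtered per-cluster curve fits to green signal normalised to red-channel RNA signal and control-cluster median Fmax.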

[1] = designed as: ON switch for flavin mononucleotide, no ligand
[2] = ligand present: flavin mononucleotide, designed as: ON switch for flavin mononucleotide
[3] = designed as: OFF switch for flavin mononucleotide, no ligand
[4] = ligand present: flavin mononucleotide, designed as: OFF switch for flavin mononucleotide

Sequence | apparent Kd [1] [µM] | apparent Kd [2] [µM] | apparent Kd [3] [µM] | apparent Kd [4] [µM]
ACAUGAGGAUCACCCAUGUUAAGCGAGGAUAUUUCACUGCACAUGAGGUUCGCCCAUGUCCUGCGGAAGAAGGUGCGAAUAAUU | 0.0334 | 0.0171 |  | 
CAGCCCUGAGGAUAUCCAUCCUUGUACAUGAGGAUCACCCAUGUUCUCCUCUGGGCUUUGGGAGAAGGCAGGUAUC |  |  | 0.0596 | 0.0587
ACAUACAUUCGAGGAUAUCGGUGAACAAAUUAACGAGAAGGCGAUAAAAUUUUUAAUCUUAUGAACAUGAGGAUCACCCAUGUA | 0.0213 | 0.0185 |  | 
GACUGGCAGCUAGGAUAUGGGCGAUCACAUGAGGAUCACCCAUGUCAACAUCAAAACAAGAUUAACCAGAAGGAGCCGCGGGUU | 0.0161 | 0.11 |  | 
UUACUAUAACAGAAGGGUAGAUAGUAUAUAGAUGCAGGAUAUGUUACAUGAGGAUCACCCAUGUUUCACCCACAUGAGGAUCAC |  |  | 0.032 | 0.0703
GGGAUCACCGUCAGGAUAUGUGACCGUACUAUCGGGCAGAAGGGACAUGAGGAUCACCCAUGUUGUCGUAGACU |  |  | 0.0207 | 0.0582
UCAUAAUAGAUCCUAUUUAUCUACAUGAGGAUCACCCAUGUGCAGGAUAUGCUAAAAUUAAAAUAGCAGAAGGGCAAUAUCAGC |  |  | 0.109 | 0.365
AUGUUUAAUGCAGGAUAUGAUUAACAUGAGGAUCACCCAUGUGGUGUUGUGAGUAAGGAGAGUGAUCAGAAGGGCAUUUUUUUU | 0.592 | 0.54 |  | 
UGGUGAAGUGUAGGAUAUGGAGAUGGGUUUUGGCCAGAAGGACAUGAGGAUCACCCAUGUGGUAGAGGGUUGGUGGUGGCUCGU |  |  | 0.0316 | 0.0243
UUUACAUGAGGAUCACCCAUGUUAAAAUAAUUAAUUAUAAGUGAGGAUAUAUAAUUUAUAAAAUUGUAGAAGGCACUGGGUAUU | 0.0174 | 0.0211 |  | 
CUUCAGUCAGGAUAUCUGCACGCUGGUGAGACCGGACGGAAGGAGAAGGGACAUGAGGAUCACCCAUGUAAAGC |  |  | 0.014 | 0.0175
ACAUGAGGAUCACCCAUGUAUUUGUAGGAUAUACUCUAUUGUUUAUUACUCUAGUUAAUAUGUUUGUAGAAGGACAUUACAUGA |  |  | 0.00794 | 0.0108
UUUUAACAUGAGGAUCACCCAUGUGAGGAUAUCGAAAUUUAUAUUAAUAUUUAUAAAACGAGAAGGCACAUUUU |  |  | 0.104 | 0.0828
CCUGCACAUGAGGAUCACCCAUGUCAGGAUAUCUCGCCGUCGGCUUGCCGACGGUAUUAGAGAAGGGACAAGGG |  |  | 0.0234 | 0.029
GGAGACCUCACAGGAUAUGCUGGACUUUGUCCAGCAGAAGGGUGAAACAUGAGGAUCACCCAUGUUGGUCUCCAAAUAUUUAAU | 0.66 | 0.0541 |  | 
ACAAUAGUAUCACAUGUAUUACAUGAGGAUCACCCAUGUAACUAGGAUAUGUUUUAGAAUUUACAACAGAAGGAGUUAUUAUGU |  |  | 0.00848 | 0.0141
AAUCCACAUGAGGAUCACCCAUGUCAGGAUAUCGCGCGCGCGUUUUCGGUCUUUCGCGCGAGAAGGGACGACUG |  |  | 0.0161 | 0.0188
GGUACCUUUACAGGAUAUGCUAUCCUUUGGGUAGCAGAAGGGUGAUACAUGAGGAUCACCCAUGUGGUGCCAGGGCGUGAGCCC | 0.0932 | 0.313 |  | 
GCUUCGGCAGGAUAUACAUGAGGAUCACCCAUGUUGAAGUUGAAGAUCUUCGGCUUCGGUAGAAGGGUUGAAGU |  |  | 0.038 | 0.0321
AAAAAAAAAAGGCAGGAUAUCCAAAAAAAAACAUGAGGAUCACCCAUGUAAAAAAAAAAAAAAUGGGAGAAGGGUCAAAAAAAAAA | 0.0888 | 0.034 |  | 
CUACCUUAUGAGAAGGCGAUUAUGAAACAUGAUCGAGGAUAUCAUGUAAACAUGAGGAUCACCCAUGUAUGGGUAUUAUGGUAA | 0.211 | 0.0328 |  | 
GUCGGAAACGACAAAAGUAGCAUACGAGAAGGUUGAUCCAAGACAUGAGGAUCACCCAUGUAGAUAGAGGAUAUUGAAUGCUAC | 0.31 | 0.244 |  | 
UGAUACUAGGGAGGAUAUGGGAAGAUACAUGAGGAUCACCCAUGUUUAAGAAUGCCGAGAGGCAACUAGAAGGCCCUAGUACCU | 0.538 | 0.0213 |  | 
UUGGGUUUGCGAGGAUAUCGUUUGUGAUUUGAUCGAGAAGGCGCUAUUUAAAUUAUUUUAACAUUACAUGAGGAUCACCCAUGU | 0.0191 | 0.0173 |  | 
CAGCCCUGAGGAUAUCUCAUCUCGCACAUGAGGAUCACCCAUGUUCUUCUCUGGGUUUCGAGAGAAGGCAGGCCUC |  |  | 0.586 | 0.434
GCGAUUGCGUAGAAGGUACAAUAUAAUACAUUGUAAGGAUAUACUUACAUGAGGAUCACCCAUGUUAAUGGAAUUUGCAAUCGC | 0.0182 | 0.0119 |  | 
AAGAAGUCAGGAUAUGCAUGGCGGGACUUGCGUCGUGGCGUGCAGAAGGGACAUGAGGAUCACCCAUGUGGAGG |  |  | 0.162 | 0.222
AGAGACUUGGGAGGAUAUGCCUGAUGGACACGGGCAGAAGGCCCAAACAUGAGGAUCACCCAUGUAUCUAAGCCCUGGAAGGGC | 0.31 | 0.0206 |  | 

Sequence | apparent Kd [1] [µM] | apparent Kd [2] [µM] | apparent Kd [3] [µM] | apparent Kd [4] [µM]
UUUGCAUUCCGAGGAUAUUCAGAUAAUAACUACACAUGAGGAUCACCCAUGUGGCGAUAGCCUAGGGAGAAGGCGGUUUGCUUU | 0.0197 | 0.0209 |  | 
AAGUAGGUAGGAUAUACAUGGAUAUACAUUCAUGUGGACCUACAUGAGGAUCACCCAUGUAGAAGGACCUACAA |  |  | 0.0348 | 0.0642
CCAGCGUGUGUGAGGAUAUGCUGGUCCUUGGAUCAGCAGAAGGCACAUGAGGAUCACCCAUGUGAGAACGUUGG |  |  | 0.0231 | 0.105
GUUUUUCCUCAUGUACAUGAGGAACAUGAGGAUCACCCAUGUAGAAGGAUUUCCCUUAAAUUAAGAUAGGAUAUACAUAUAUUU |  |  | 0.102 | 0.0593
AACUCACAUGAGGAUCACCCAUGUGAGGAUAUAUUAAUAUGUAUGUUAUUAUGUAUUGAUAGAAGGCGCGUGAU |  |  | 0.0463 | 0.0491
UCGCGGGUGCAGAAGGGAUAGGCCUAUUGUCGUGGUGUCUAAACUUAACAUGAGGAUCACCCAUGUCAGGAUAUGCCCACGCGA |  |  | 0.0116 | 0.0135
UCCUUCUGUUGAGGAUAUGUAAGACAGCGGCUGCUAUGGCGACACGCUGAUACAGAAGGCAACAUGAGGAUCACCCAUGUUCAA |  |  | 0.0192 | 0.145
AAAAAAAAAAGCUAGGAUAUCCAAAAAAAAACAUGAGGAUCACCCAUGUAAAAAAAAAAAAAAUGGGAGAAGGAGCAAAAAAAAAA | 0.0524 | 0.0269 |  | 
GCUAGUCAUGUCAGGAUAUGCAGAUCCUUGGAUCUGCAGAAGGGACAUGAGGAUCACCCAUGUGCCUAGCUAGC |  |  | 0.041 | 0.317
UGGUACUAGGGAGGAUAUGGGAAGAUACAUGAGGAUCACCCAUGUUUAAGGAUGCCGAGAGGCAACUAGAAGGCCCUAGUACCU | 0.851 | 0.097 |  | 
ACGAUGUCAGGAUAUCGAUCACGGGUCUGAAGACACGUGUUUGAGAAGGGACAUGAGGAUCACCCAUGUGUCUA |  |  | 0.0436 | 0.223
CAGCUACCCAGUAUGGGUAUUUUUACAGAAGGCCAGGCACAUGAGGAUCACCCAUGUCAAGUUAUGGAGGAUAUGUUAGUGUAU | 0.00825 | 0.00476 |  | 
ACAUGAGAGAUAGGAUAUCUUGUACCUACAUGUGACAUGAGGAUCACCCAUGUGGUAAGUAUGAGGGAGAAGGGUCAGAUAUGU | 0.0579 | 0.0559 |  | 
CUGUUGUGGUGCUGCUUGGCUUGGAGAGAAGGGUGAUUCACAUGAGGAUCACCCAUGUAGGACUUACAGGAUAUUUCCGGGUCU | 0.0178 | 0.0188 |  | 
CAAUUGGCACAGAAGGGUGACAUGAGGAUCACCCAUGUAGCGUGGCACUCAGGAGAAGCCACGCCACAGGAUAUGUGCGGGCAC | 0.0346 | 0.0416 |  | 
GUGCUUAACUAGAAGGCCGAUAGCAAAGCUAUCGGAGGAUAUGGGUUCCGGAAACGGACAUGAGGAUCACCCAUGUGGCACAAA | 0.121 | 0.0146 |  | 
CUUUUGUGAGGAUAUUAGUAGUUUAUAAUUGGUGUUAUUACUGAGAAGGCACAUGAGGAUCACCCAUGUACAAC |  |  | 0.0479 | 0.181
AAAACAUGAGGAUCACCCAUGUAAAGAUCGGUUAAUAGAGGUGAGGAUAUACUAAAUUUUGGGUGGUAGAAGGCACUGGGUACA | 0.187 | 0.122 |  | 
GAGCGAGGGACAGGAUAUGCGGCGAAACUCGCCGCAGAAGGGUCGACAUGAGGAUCACCCAUGUCCUUACGCUCCAAGUAGAGG | 0.097 | 0.488 |  | 
CAGGUAGACUGAGGAUAUACACUAAACAGCUAGUCUAUCUAGCUGCCUACAUGAGGAUCACCCAUGUAGAAGGCAGUCUGCCUG |  |  | 0.0158 | 0.0182
CAUAACUUUUCUCAUGUAAACAUGAGGAUCACCCAUGUAAUGAGAAGGAGGCGGCAGAGAGCAUCCUAGGAUAUCAGAAUUGUU |  |  | 0.00702 | 0.00674
UAAGUCGAGAAGAUAAUAAUGAAUACAUGAGGAUCACCCAUGUAGGAUAUGCAGUGGAAUACACUGCAGAAGGACAUACUCGAC |  |  | 0.0143 | 0.0169
CUACCGCGUGUGAGGAUAUUAUCACGUUACGGCGCUAAGAAGGUACAUGAGGAUCACCCAUGUCUCAACGGGUG |  |  | 0.447 | 0.546
UAUUAAUGCAAGGAUAUGCUUUUAAUUUUUUUUGCAGAAGGUGCAACAUGAGGAUCACCCAUGUUUCCGGGUAU |  |  | 0.0265 | 0.0391
GUCAGGUCGUGAGGAUAUACAACACUGCUUCGGCAGUGUAUUAAGAUCACAUGAGGAUCACCCAUGUAGAAGGCACGAGCUGAU |  |  | 0.0141 | 0.21
UGGGCGUGUGUCAGGAUAUGUGCUCUUCCUAGAGCGUAGAAGGGACAUGAGGAUCACCCAUGUCGAAUUGCCAA |  |  | 0.0174 | 0.0307
GUGGUCAGACAUGAGGAUCACCCAUGUGGAAUAAAUAAGGAGAAGGAUAUUGAAUAUAGGAUAUACAAGAAGGUCUGGUUGGUG | 0.0849 | 0.087 |  | 
